# Screening data: PubChem BioAssay, The Scripps Research Institute Molecular Screening Center
# M1 ag parental: counter-screen for M1 agonists: effect in parental CHO-K1 cells | activation, % at 3 µM | 360,000 compounds, 0.48% hits | Fluo-8 calcium fluorescence; scaled to maximal ATP response, vehicle zero; in the data active means activation above about 15%;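 further: untransfected CHO-K1 host cells lacking M1 receptor as counterscreen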
# CHO-K1 Ca PAM: nonselective calcium activators in parental CHO-K1 cells, primary screen, counter-screen for M1 PAM project, cell-based, Fluo-8 calcium fluorescence, full deck, 1536-well. ATP EC20; 0% at ATP EC20, 100% at ATP max. activation, % at 3 µM. 360,000 compounds, 0.02% hits;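 active means activation above the run cutoff, the mean activation of all test compounds plus 3 SD, cut at about 40% in these data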;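 further: peak over basal fluorescence ratio in a 140 s read after ATP addition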
# CHO-K1 Ca antag: M1 antagonist counterscreen hit in parental CHO-K1 cells | 360,000 compounds, 0.6% hits | inhibition, % at 3 µM | AID 602250 | ATP-induced calcium, Fluo-8 fluorescence;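 active means inhibition above a per-plate cutoff, the plate's mean sample inhibition plus 3 SD, cut at about 24% in these data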;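 further: 0% = DMSO plus EC80 ATP and 100% = DMSO alone without ATP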
# OX1R antag-1: OX1R (HCRTR1) antagonists, primary screen, fluorescence, CHO/OX1R cells, Fluo-8 calcium, orexin A | Orexin/Hypocretin receptor type 1 (Homo sapiens), O43613 | inhibition, % at 5 µM | Fluo-8 calcium fluorescence | 330,000 compounds, 0.43% hits | AID 434989, 2010;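 active means inhibition above its plate's threshold, mean inhibition of all tested compounds on the plate plus 3 SD, cut at about 37% in these data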;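 further: 0% = orexin A challenge wells and 100% = SB-334867-A antagonist wells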
# Target sequence (O43613 whole entry, looked up): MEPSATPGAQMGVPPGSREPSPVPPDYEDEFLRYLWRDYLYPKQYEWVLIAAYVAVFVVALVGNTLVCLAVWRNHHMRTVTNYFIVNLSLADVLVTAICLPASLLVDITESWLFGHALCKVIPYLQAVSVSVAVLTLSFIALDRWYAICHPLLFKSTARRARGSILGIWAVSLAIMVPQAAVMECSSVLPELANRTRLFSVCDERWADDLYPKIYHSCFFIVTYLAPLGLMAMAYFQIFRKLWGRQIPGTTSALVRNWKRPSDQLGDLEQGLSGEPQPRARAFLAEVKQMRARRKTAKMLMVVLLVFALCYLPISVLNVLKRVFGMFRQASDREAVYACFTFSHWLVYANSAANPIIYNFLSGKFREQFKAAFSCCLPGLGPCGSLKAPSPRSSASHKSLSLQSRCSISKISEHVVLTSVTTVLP
# CHO parental Ca: ATP-evoked calcium signal inhibitors, parental CHO, primary screen, counter-screen for OX1R antagonist project, cell-based, fluorescence, Fluo-8 calcium dye | 330,000 compounds, 0.63% hits | parental CHO-K1, ATP-induced calcium, Fluo-8 fluorescence | inhibition, % at 5.6 µM;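 active means inhibition above that plate's mean sample inhibition plus 3 SD, cut at about 26% in these data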;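 further: 0% = ATP-challenged DMSO wells and 100% = DMSO wells without ATP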
#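 Material – parental CHO cells · Reagent – ATP stimulus · Compound – single nominal dose of 5.6 µM per compound · Detection – Fluo-8 fluorescence · Read-out basis – percent inhibition of calcium signal · Controls – ATP-challenged DMSO wells low, unchallenged DMSO wells high · Repeats – no replicates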
# OX1R antag-2: antagonists of human orexin 1 receptor (OX1R). 330,000 compounds, 1.8% hits. inhibition, % at 6.6 µM. OX1R-expressing cells, FRET antagonist read-out. Orexin/Hypocretin receptor type 1 (Homo sapiens), O43613; in the data active means inhibition mostly above about 38%, no sharp cut-off; inactive means mostly below about 40%;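 further: 0% = agonist challenge alone and 100% = reference antagonist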
# The depositor's hits bear a star; . = no result shown. Shown are actives, neighbours in structure and some others; about 2.9% of the full set was active somewhere.
SMILES,M1 ag parental,CHO-K1 Ca PAM,CHO-K1 Ca antag,OX1R antag-1,CHO parental Ca,OX1R antag-2
Cc1ccc(C)c(NC(=O)c2cc(-c3cc(C)ccc3O)n[nH]2)c1,3,3,-10,-20,32*,26
O=C(O)CCCNc1cc(N2CCN(C(=O)c3ccco3)CC2)c2noc3c2c1C(=O)c1ccccc1-3,1,8,-8,-20,-16,58*
CC(C)c1ccc(NC(=O)CCNS(=O)(=O)c2ccc3[nH]c(=O)oc3c2)cc1,1,17,-11,-16,-12,28
Oc1ccc(Br)cc1-c1cc(-c2ccc(Cl)cc2)n[nH]1,0,8,0,24,50*,24
COc1ccc(N2CC(NC(=O)Nc3ccccc3)CC2=O)cc1 (stereo unspecified),15*,1,11,4,-1,2
COc1ccc(/C=N/NC(=O)c2nn(-c3ccc(C)c(C)c3)c(=O)c3ccccc23)cc1,0,12,-9,-19,-14,17
CC(C)Cn1c(N)c(C(=O)COC(=O)c2ccc(O)cc2)c(=O)n(C)c1=O,4,6,-6,-11,1,18
O=[N+]([O-])c1ccc(C2=NN(CCO)C(=Nc3ccc(OC(F)(F)F)cc3)SC2)cc1,3,-9,2,-2,2,24
Cn1c(=O)c(NCCc2ccccc2)c2c3c(cccc31)C(=O)c1ccccc1-2,124*,-7,70*,108*,100*,76
COCCCN1C(=O)c2ccc(C(=O)NCc3ccccn3)cc2C1=O,1,16,-16,6,3,39*
Cc1cccc(-n2c(SCC(=O)NCc3ccc4c(c3)OCO4)nc3ccccc3c2=O)c1,1,11,-12,-11,-10,40*
Cc1cccn2c(=O)c3cc(C#N)c(=N)n(CCN4CCOCC4)c3nc12,1,20,-11,.,.,.
CN(C)N1C(=O)/C(=C/c2ccco2)SC1=Nc1ccccc1,3,-18,20,-19,-13,16
C=CCOc1ccc(/C=C/C(=O)OCC(=O)Nc2c(C)n(C)n(-c3ccccc3)c2=O)cc1,1,-3,39*,-18,-15,10
Cc1cc(OCCCCN2C(=O)NC(C)(C)C2=O)ccc1[N+](=O)[O-],17*,-4,-5,-7,0,8
CCn1cc(C(=O)O)c(=O)c2cnc(N3CCN(C(=S)Nc4ccccc4Cl)CC3)nc21,0,18,-15,7,-8,5
Cc1cc(C(=O)COC(=O)c2ccc([N+](=O)[O-])o2)c(C)n1CC1CCCO1 (stereo unspecified),2,9,-5,-12,0,67*
Cc1ccc(-c2noc(CN(C(=O)Cc3ccccc3)C(C)C)n2)cc1,0,6,-9,-6,-11,52*
Cn1c(SCC2CCCO2)nnc1-c1ccc([N+](=O)[O-])cc1 (stereo unspecified),1,14,-17,-8,-22,41*
CCOc1cc(/C=N/NC(=O)c2cc(C)[nH]n2)ccc1OC(=O)c1ccc([N+](=O)[O-])cc1,.,.,.,-42,-17,19
CCNc1c2c3c(cccc3n(C)c1=O)C(=O)c1ccccc1-2,.,.,.,89*,69*,30
COc1ccc(NS(=O)(=O)c2cccc(C(=O)NCC(c3ccc(F)cc3)N3CCOCC3)c2)cc1 (stereo unspecified),4,7,-6,0,-18,55*
CC1(C(=O)OCC(=O)NCc2ccc(Cl)cc2)CC1(Cl)Cl (stereo unspecified),0,16,-10,-4,1,8
CCOc1ccc(NC(=O)C2CCN(S(=O)(=O)CC)CC2)cc1,0,0,5,-2,-11,10
COc1ccc(-c2noc(CCCC(=O)NC3CCCC3)n2)cc1,14,-4,4,-14,14,27
O=C(Nc1ccccc1N1CCCCC1)c1ccc(-c2cc(Cl)ccc2Cl)o1,0,-13,5,9,9,6
COc1ccc(CNC[C@@H](CCCCN(C)Cc2ccc(OC)cc2)N2C[C@H](c3ccccc3)N(CCc3ccc(Cl)c(Cl)c3)C(=O)C2=O)cc1,30*,4,-3,12,19,2
CC(=O)c1ccc(N2CCN(S(=O)(=O)c3ccc4c(c3)CC(C)N4C(C)=O)CC2)cc1 (stereo unspecified),14,3,24,42*,30,25
COc1ccc(CNC(=O)c2cc3c(C)nc4ccccc4c3o2)c(OC)c1,8,2,15,-12,57*,56*
